Efflux pump mplx: blocks antifungal efflux pumps in multiplex yeast assay. S. cerevisiae Candida pump triplex, Nile Red efflux. inhibition, % at 10 µM. 0.44% of 330,000 active. AID 485275;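 active = plate passing quality check with inhibition over a set limit, or well fluorescence over plate mean plus 4 SD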;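 also: Nile Red retained in pooled yeast measured as flow cytometry median fluorescence; higher means more Nile Red kept so more efflux inhibition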
AI-2 QS mod: modulators of Vibrio harveyi AI-2 quorum sensing system | Vibrio harveyi JMH597 AI-2 luminescence/OD600 ratio, 9 h; stronger effect = lower value; strain lacks LuxN and CqsS sensors; 0 = neutral-control median | activity change, % at 7.5 µM | 0.4% of 300,000 active | AID 2094; in the data active = activity change below about -75%, passing the limit was not always enough;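 also: luminescence divided by OD600 gain over 9 h not by final OD600 alone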
PolyA inh: inhibitors of polyadenylation in S. cerevisiae; 0.02% of 300,000 active; activity score, % at 12 µM; S. cerevisiae SKY197-pL101 polyadenylation reporter, beta-gal luminescence; efflux-impaired pdr1/pdr3 knockout yeast; score 100 = 6 SD above DMSO; AID 1875;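 active = lowest replicate activity score at least 50, where 100 means six control SD above control mean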;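 also: yeast exposed to compound for 9 h at 30 °C; higher score means more reporter readthrough which indicates perturbed polyadenylation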
HDAC3 inh: human HDAC3 inhibition; recombinant HDAC3, fluorogenic peptide/trypsin coupled, fluorescence; O15379; inhibition, % at 8.3 µM; 0.15% of 320,000 active; AID 2718; in the data active = inhibition above about 26%, passing the limit was not always enough
Target sequence (O15379 whole entry, looked up): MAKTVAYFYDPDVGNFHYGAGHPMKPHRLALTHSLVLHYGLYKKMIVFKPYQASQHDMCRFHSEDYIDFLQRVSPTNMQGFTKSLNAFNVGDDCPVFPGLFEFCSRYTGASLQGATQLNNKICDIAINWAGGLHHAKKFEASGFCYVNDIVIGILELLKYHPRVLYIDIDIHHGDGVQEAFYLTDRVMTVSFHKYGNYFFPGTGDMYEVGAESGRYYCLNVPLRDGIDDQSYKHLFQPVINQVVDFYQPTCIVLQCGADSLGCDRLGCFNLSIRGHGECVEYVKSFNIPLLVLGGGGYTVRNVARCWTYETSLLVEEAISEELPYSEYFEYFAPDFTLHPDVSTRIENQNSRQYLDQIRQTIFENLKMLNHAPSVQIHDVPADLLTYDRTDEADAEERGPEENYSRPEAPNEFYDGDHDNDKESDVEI
T cruzi inh: T. cruzi replication inhibition | T. cruzi beta-gal in NIH3T3, luminescence, 90 h | inhibition, % (test concentration not listed) | 1.4% of 300,000 active | AID 1885;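 active = mean inhibition across valid replicates above about 55%, limit read from the data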;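 also: signal also drops with host cell toxicity which is not excluded here; higher percent means less beta-gal luminescence so fewer parasites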
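Test system: β-gal T. cruzi (Tulahuen C4) inside NIH/3T3 cells / Quantity: 5,000 cells/well / Measured by: luminescence from GalScreen with 0.05% NP40, read after 60 min / Medium: DMEM plus 2% FBS / Measure: parasite load inhibition, % / Reagent: Tulahuen C4 trypomastigotes, 5000/well / Schedule: co-culture of at least 90 h after 3 h attachment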
A number is an active result; . = inactive; ? = inconclusive; / = no result given. This is a sample that favours compounds with a hit; in the whole collection about 2.2% have one here.

SMILES | Efflux pump mplx | AI-2 QS mod | PolyA inh | HDAC3 inh | T cruzi inh
O=C1N[C@@H](Cc2ccccc2)C(=O)N2[C@@H]3N(S(=O)(=O)c4ccccc4)c4ccccc4[C@]3(Br)C[C@@H]12 | . | . | . | . | .
O=[N+]([O-])C(/C=C(/Cl)[N+](=O)[O-])=C(N1CCCCC1)N1CCCCC1 | . | / | . | . | 55
COC(=O)c1c(C(=O)OC)c(-c2ccc(Br)cc2)n2c1CS(=O)C2 (configuration not stated) | . | . | . | . | .
O=C(N/N=C/c1ccc[nH]1)c1ccc([N+](=O)[O-])cc1 | . | . | . | . | .
CC(C)C[C@H](NC(=O)C1CC(=O)N(c2ccc3c(c2)OCO3)C1)C(=O)NC1CCCCC1 (some centres not stated) | . | . | . | . | .
CN1CCC(OC(=O)c2ccc(Cl)cc2Cl)CC1 | . | . | . | . | 58
CN(Cc1cccnc1)C(=O)c1cc(COc2ccc3c(c2)CCCC3)on1 | . | -79.9 | . | . | .
Cc1ccc(-c2csc(=Nc3cccnc3)n2CCCn2ccnc2)cc1C | . | . | . | . | 64
COc1ccc(N2CCc3c(C)nc4c(OC)cc(OC)cc4c32)c(OC)c1 | . | . | . | . | 58
Cc1ccc(-c2ccc(/C=C3\SC(N4CCOCC4)=NC3=O)o2)cc1 | . | . | . | . | 65.7
c1ccc2c(c1)oc1c(Nc3ccc4c(c3)OCO4)ncnc12 | . | . | . | . | .
CN1CCN(c2ccc(S(=O)(=O)N3CCOCC3)cc2NC(=O)COc2ccc(F)cc2Cl)CC1 | . | . | . | . | .
CC(C)COc1ccc(-c2nn(-c3ccccc3)cc2C(=O)Nc2nccs2)cc1 | . | . | . | . | 64
O=c1cc(O)n(C2CCCCCC2)c(=O)[nH]1 | . | . | . | . | .
O=S1(=O)CC(O)C(N=Nc2c(O)n(Cc3ccccc3)c3ccccc23)C1 (configuration not stated) | . | . | . | . | .
COc1ccc(NC(=O)Cn2cnc3ccccc3c2=O)cc1OC | . | -76 | . | . | .
COC(=O)C1=CN(Cc2ccc(OC)c(OC)c2)C=C(C(=O)OC)C1c1cccc(O)c1 | . | / | . | . | 58
COc1ccc(N2CCN(c3nccs3)CC2)cc1 | . | / | . | . | .
Cc1cc(Nc2cccc(Cl)c2)nc(NCc2ccccc2)n1 | . | . | . | . | 58.3
O=C(/C=C/c1ccccc1[N+](=O)[O-])N1CCCCC1 | . | . | . | . | .
CN(C)c1ccc(/C=C/c2cccc[n+]2[O-])cc1 | . | . | . | . | .
Cc1ccc(OCC(=O)Nc2cccnc2Cl)cc1C | . | . | . | . | .
Cc1cc(N/N=C/c2ccc(Cl)cc2)nc(NCc2ccccc2)n1 | . | . | . | . | 80.1
Cc1ccc(S(=O)(=O)c2nnn(-c3cccc(F)c3)c2N)cc1 | . | -97 | . | . | .
Cc1nc2cc(F)ccc2n1C1CCN(C(=O)c2c(F)cccc2F)CC1 | . | . | . | . | .
SMILES | Efflux pump mplx | AI-2 QS mod | PolyA inh | HDAC3 inh | T cruzi inh
COC(=O)CS(=O)(=O)c1nnc([C@H](Cc2ccccc2)NC(=O)OC(C)(C)C)o1 | . | . | . | 55 | .
Cc1ccc(Nc2nc(N/N=C/c3c[nH]c4ccccc34)nc(N3CCOCC3)n2)cc1 | . | . | . | 25.5 | .
CCC(=O)Nc1ccc2nc(C3CC3)n(Cc3ccc(C(C)(C)C)cc3)c(=O)c2c1 | . | . | . | . | 57.6
CC(=O)Nc1ccc2nc(C3CC3)n(Cc3ccc(Cl)cc3)c(=O)c2c1 | . | . | / | . | .
C[n+]1c2n(c3ccccc31)N=C(c1ccccc1)CS2 | . | . | . | 31.2 | .
O=C(COc1ccc(F)cc1Cl)Nc1cc(S(=O)(=O)N2CCOCC2)ccc1N1CCCCC1 | . | . | . | ? | 63
COc1ccc(C)cc1Nc1n[n+](-c2ccccc2)c(-c2ccc(OC)c(OC)c2OC)s1 | . | . | . | . | 55.0
O=C(/C(=C/c1ccc(Cl)cc1)c1nc2ccccc2[nH]1)c1ccccc1 | . | . | . | . | 68.0
CC1C(=O)OC2C1CCC1(C)CCC(=O)C(C)C21 (configuration not stated) | . | . | . | . | 54.7
CCOc1cc(N2CCOCC2)c(OCC)cc1NC(=O)c1ccc2ccccc2n1 | . | . | . | . | 58
CC1CCN(CCCNC(=O)c2cc3c(Cl)nc4ccccc4c3s2)CC1 | . | . | . | . | 56.0
